This is an account of results in ChEMBL document CHEMBL4765374, “8-Alkynyl-3-nitroimidazopyridines display potent antitrypanosomal activity against both T. b. brucei and cruzi” (Eur J Med Chem, 2020).

Values after ≈ are worked out from the molar mass of the structure shown.

Series [1] is described as follows: Cytotoxicity against human HepG2 cells assessed as reduction in cell viability after 72 hrs by MTT assay. It counts as cell-based.
Series [2] relates to Leishmania donovani. The experiment in a line: Antileishmanial activity against Leishmania donovani MHOM/IN/00/DEVI promastigotes assessed as inhibition of metabolic activity measured after 72 hrs by MTT assay. It counts as functional, organism-based. The gist of the method:
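L. donovani MHOM/IN/00/DEVI promastigotes grown in Schneider's medium with 20% FCS at 27 °C. Log-phase parasites at 10⁶/mL were exposed in duplicate to serial compound concentrations in DMSO (final <0.5%) for 72 h at 27 °C. MTT was added for 4 h and absorbance read at 570 nm. EC50 from non-linear regression, mean of at least three independent experiments.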

A short description of series [3]: Selectivity index, ratio of CC50 for cytotoxicity against human HepG2 cells to EC50 for antileishmanial activity against Leishmania donovani MHOM/IN/00/DEVI promastigotes. It counts as toxicity, cell-based. The settings on record: read-out: Selectivity Index.
The test system of series [4] is Trypanosoma brucei brucei. The series can be described thus: […] activity against Trypanosoma brucei brucei AnTat 1.9 measured after 74 hrs by Alamar blue assay. It counts as functional, organism-based. The settings on record: AnTat 1.9, 74 h. The essentials: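 Bloodstream T. b. brucei AnTat 1.9 grown at 37 °C, 5% CO₂ in MEM with Earle's salts plus mercaptoethanol, L-cysteine, bathocuproine sulfate and 20% heat-inactivated horse serum. Seeded at 2000 parasites/100 µL and exposed in duplicate to compounds in DMSO for 69 h. Alamar Blue then added for 5 h, fluorescence read at ex 530/em 590 nm. EC50 by nonlinear regression from three independent experiments.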
On the technique in general: Alamar Blue is a resazurin reagent that responds to reducing activity.

The nature of series [5]: Selectivity index, ratio of CC50 for human HepG2 cells to EC50 for Trypanosoma brucei brucei AnTat 1.9. It counts as toxicity. The settings on record: read-out: Selectivity Index.
For series [6], the system named is Leishmania donovani. The experiment in a line: Antileishmanial activity against wild type Leishmania donovani BOB (MHOM/SD/62/1S-CL2D) promastigotes incubated for 72 hrs by resazurin dye based assay. The class given is functional, organism-based. The gist of the method:
(§1)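 Clonal L. donovani LdBOB promastigotes grown at 26 °C in modified M199; NTR1- and NTR2-overexpressing lines maintained with nourseothricin (100 µg/mL). Triplicate 10 mL cultures seeded at 5×10^4 parasites/mL with drug for 72 h; 200 µL aliquots then given 50 µM resazurin, fluorescence (ex 528/em 590 nm) after 4 h more. EC50 from slope-factor equation; experiments repeated at least twice, mean plus standard deviation.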

Series [7] concerns Leishmania donovani. The experiment in a line: Antileishmanial activity against Leishmania donovani BOB (MHOM/SD/62/1S-CL2D) promastigotes overexpressing NTR1 incubated for 72 hrs by resazurin dye based assay. It counts as functional, organism-based. The gist of the method:
as §1

Series [8] relates to Leishmania donovani. The experiment in a line: Antileishmanial activity against Leishmania donovani BOB (MHOM/SD/62/1S-CL2D) promastigotes overexpressing NTR2 incubated for 72 hrs by resazurin dye based assay. It counts as functional, organism-based. The gist of the method:
as §1

Series [9] deals with Trypanosoma brucei brucei. The series can be described thus: Antitrypanosomal activity against bloodstream form of wild type Trypanosoma brucei brucei S427 trypomastigotes incubated for 72 hrs. Conditions: S427, 72 h. It counts as functional, organism-based. The essentials:
(§2)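 Bloodstream-form T. brucei 'single marker' S427 cultured at 37 °C in HMI9-T with 2.5 µg/mL G418. The NTR1-overexpressing line was kept with 2.5 µg/mL phleomycin and induced with 1 µg/mL tetracycline 48 h before testing. Triplicate cultures seeded at 1×10^5 cells/mL with inhibitor. Cell densities counted after 72 h. EC50 from slope-factor equation.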

For series [10], the system named is Trypanosoma brucei brucei. The series can be described thus: Antitrypanosomal activity against bloodstream form of Trypanosoma brucei brucei S427 trypomastigotes overexpressing NTR incubated for 72 hrs. It counts as functional, organism-based. Conditions: S427, 72 h. The essentials:
as §2

Series [11] in a line: Solubility of the compound in aqueous medium at highest dose. The class given is physicochemical. Conditions: buffer.
In series [12] the test system is Trypanosoma cruzi. The experiment in a line: Antitrypanosomal activity against Trypanosoma cruzi trypomastigotes infected in African green monkey Vero cells incubated for 120 hrs measured on day 6 cells followed by trypomastigotes release by haemocytometer-based light microscopy. The class given is functional, organism-based. The gist of the method: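 Vero cells, grown 2 days, were infected with T. cruzi CL Brener trypomastigotes at 3:1 parasites to host cells. After 24 h, free parasites were washed off and compounds added (0.1 to 25 µM, 2 to 4-fold dilutions) for 120 h at 37 °C. Trypomastigotes released into the medium by day 6 were pelleted and counted by haemocytometer. EC50 by non-linear regression; two independent experiments, each in triplicate.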

The subject of series [13] is THP-1. The experiment in a line: Cytotoxicity against human THP-1 cells assessed as reduction in cell viability after 72 hrs by MTT assay. It counts as functional. The essentials: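 THP-1 cells at 5×10⁴ cells/mL in complete RPMI were exposed in duplicate to compounds in DMSO (final <0.5%) for 72 h at 37 °C. MTT at 0.5 mg/mL for 2 h, formazan dissolved in DMSO, absorbance read at 570 nm with 630 nm reference. CC50 from the dose-response curve, mean of three independent experiments.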

A short description of series [14]: Thermodynamic solubility of the compound in phosphate buffer at pH 7.4 by shake flask method. It counts as physicochemical. The settings on record: read-out: Therm_solubility. The essentials:
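Miniaturized shake-flask method: a 20 mM DMSO stock was diluted into phosphate buffer pH 7.4 (n=3), sonicated and shaken for 24 h at room temperature, then centrifuged. Supernatant was mixed 1:1 with acetonitrile and quantified by UV spectrophotometry at the compound's λmax against a calibration curve.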

Series [15] has as its target Albumin (Homo sapiens, UniProt P02768). The experiment in a line: Protein binding to human albumin by LC-MS analysis. The class given is ADME. Conditions: read-out: PB (converted). The essentials:
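Plasma spiked with compound was dialysed at 37 °C in triplicate against phosphate buffer pH 7.2 for 4 h at 300 rpm. Both compartments were sampled and quantified by LC-MS using propranolol as internal standard. Unbound fraction taken from the plasma and buffer peak ratios; recovery checked with a non-incubated spiked plasma.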

Series [16] in a line: Microsomal stability in CD-1 mouse liver microsomes assessed as half life measured after 40 mins in presence of NADPH by LC-MS/MS analysis. It counts as ADME, Microsome. The essentials:
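Female CD-1 mouse microsomes incubated in duplicate at 37 °C in 50 mM phosphate buffer, pH 7.4, with MgCl₂, NADP, glucose-6-phosphate and G6P dehydrogenase. […] Propranolol as reference.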
On the technique in general: Liver microsomes are a subcellular fraction often used to study metabolism.

A short description of series [17]: Effective permeability of the compound at pH 7.4 incubated for 4 hrs by PAMPA-BBB assay. The class given is ADME. The settings on record: read-out: permeability. The essentials: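 Compound diluted from a 20 mM DMSO stock to 100 µM in Prisma HT buffer pH 7.4 and placed in the donor wells. Acceptor membrane coated with BBB-1 lipid, with Brain Sink Buffer in the acceptor wells. Plates incubated 4 h at room temperature without stirring, then read by UV-visible spectra to give Pe. Corticosterone and theophylline served as high and low permeability standards; n=6.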
In general terms: PAMPA measures passive passage across an artificial lipid membrane.

Series [18] in a line: Cmax in Swiss albino mouse at 100 mg/kg, po. It counts as ADME, organism-based. Further details: route oral, dose 100 mg/kg. Conditions: in vivo. The gist of the method: (§3)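 Female Swiss mice, 8 weeks, 30-32 g, given a single oral gavage at 100 mg/kg as a suspension in 5% Tween 80/95% carboxymethylcellulose 0.5% in water. Blood (100 µL) was extracted with ACN containing ornidazole as internal standard plus QuEChERS salts, then quantified by positive-ESI LC-MS/MS on a C8 column against whole-blood calibration standards (5 to 1,000 ng/mL).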

The nature of series [19]: Tmax in Swiss albino mouse at 100 mg/kg, po. The class given is ADME, organism-based. The settings on record: in vivo. The essentials:
as §3

Series [20] is described as follows: Half life in Swiss albino mouse plasma at 100 mg/kg, po. The class given is ADME, organism-based. The gist of the method:
as §3

Series [21] is described as follows: AUC (0 to infinity) in Swiss albino mouse at 100 mg/kg, po. It counts as ADME, organism-based. Also noted: time infinity, route oral, dose 100 mg/kg. The settings on record: in vivo. The gist of the method:
as §3

Series [22] can be described thus: Clearance in Swiss albino mouse at 100 mg/kg, po. The settings on record: in vivo. The class given is ADME, organism-based. The essentials:
as §3

Series [23] in a line: Genotoxicity in Salmonella typhimurium at 0.25 mM incubated for 48 hrs by Ames test. It counts as toxicity. Conditions: salmonella enterica subsp. enterica serovar typhimurium, 250 µM. The gist of the method:
(§4)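 Liquid pre-incubation Ames test using S. typhimurium TA97a, TA98, TA100 and TA102 grown overnight in nutrient broth. Cultures were incubated with compound (5-50 mM DMSO stock) and 4% S9 mix for 1 h at 37 °C, then plated in top agar on minimal agar for 48 h at 37 °C in the dark, in duplicate. Positive result: a two-fold rise in revertants over the spontaneous count. Benzo[a]pyrene with S9 as positive control.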

The nature of series [24]: Genotoxicity in Salmonella typhimurium at 2.5 mM incubated for 48 hrs by Ames test. The settings on record: salmonella enterica subsp. enterica serovar typhimurium, 2500 µM. It counts as toxicity. The gist of the method: as §4
In series [25] the test system is HepG2. The series can be described thus: Genotoxicity in human HepG2 cells assessed as induction of DNA damage at 20 to 30 uM incubated for 2 to 72 hrs by alkaline comet assay. It counts as toxicity, cell-based. Conditions: hepg2, 30 µM, dose lower 20 µM, time lower 2 hrs, dose upper 30 µM, time upper 72 hrs. The essentials: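 HepG2 cells exposed for 2 or 72 h at 20 or 30 µM, then trypsinized and embedded in 0.7% low-melting agarose. Lysis 18 h at 4 °C, pH 10; alkaline electrophoresis (pH >13) for 24 min at 0.8 V/cm. Gels stained with SYBR Gold and imaged. % tail DNA is the median of 50 cells per deposit, three deposits per sample.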

Sequence of Albumin (P02768 whole entry): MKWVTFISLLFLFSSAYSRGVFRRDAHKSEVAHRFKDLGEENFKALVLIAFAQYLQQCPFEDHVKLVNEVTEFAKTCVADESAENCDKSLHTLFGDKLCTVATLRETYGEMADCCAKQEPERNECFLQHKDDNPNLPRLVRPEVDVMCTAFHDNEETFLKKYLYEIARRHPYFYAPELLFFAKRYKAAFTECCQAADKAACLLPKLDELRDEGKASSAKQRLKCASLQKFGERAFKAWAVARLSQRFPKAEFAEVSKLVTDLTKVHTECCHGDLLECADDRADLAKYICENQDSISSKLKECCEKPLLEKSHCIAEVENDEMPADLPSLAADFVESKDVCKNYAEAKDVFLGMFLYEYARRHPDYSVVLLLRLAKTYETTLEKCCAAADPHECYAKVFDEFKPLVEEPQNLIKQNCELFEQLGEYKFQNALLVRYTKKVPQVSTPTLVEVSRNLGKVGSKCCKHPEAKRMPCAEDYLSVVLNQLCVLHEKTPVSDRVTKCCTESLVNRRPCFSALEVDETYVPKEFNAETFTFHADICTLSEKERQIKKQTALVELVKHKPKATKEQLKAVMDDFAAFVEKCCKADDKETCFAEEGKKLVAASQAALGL

Regarding `CCC(O)CC#Cc1cc(Cl)cn2c([N+](=O)[O-])c(CS(=O)(=O)c3ccccc3)nc12` (stereo unspecified), the CC50 – broadly, the concentration at which the toxic effect on the cells reaches its halfway point – at 72 h in [1] was greater than 62500 nM. Moreover, the 50% effective concentration (EC50) (as a rule, the concentration giving half of the maximal effect) came out at 1600 nM in series [2]; 40 nM in [4]; 7300 nM in series [6]; 400 nM in [7]; 8500 nM in [8]; 200 nM in series [9]. The same compound yielded an EC50 in [10] of 66.3 nM. Further, the selectivity ratio in series [3] is greater than 39.1; in series [5], greater than 1560. Moreover, the solubility result in [11] is on record as “Insoluble”.

As for `O=[N+]([O-])c1c(CS(=O)(=O)c2ccccc2)nc2c(C#CCCO)cc(Cl)cn12`, the cytotoxic concentration (CC50) at 72 h in [1] was greater than 125000 nM. Further, the concentration giving a half-maximal response (EC50) in series [2] came out at 7400 nM; in series [4], 70 nM; in [12], 1200 nM; in [6], 21400 nM; in series [7], 500 nM; in series [8], 24500 nM. Besides, the EC50 in series [9] was 124 nM; in series [10] it was 26.5 nM. Further, the values for the selectivity ratio in series [3] and in [5] were greater than 16.9 and greater than 1790, respectively. In series [13], the CC50 was greater than 100000 nM. In addition, in [14], the solubility thermodynamic came to 70.7 µM (≈ 29.7 µg/mL). The fraction unbound in series [15] was 0.015. Further, the figures for the half-life in series [16] and in series [20] were 16 min and 601 min, respectively. Moreover, the Papp at 4 h in series [17] is 34.6 ×10⁻⁶ cm/s. Moreover, in series [18], the peak concentration (Cmax) (as a rule, the maximum level reached in the sampled fluid or tissue) is 394 ng/mL. Also, the time of peak concentration (Tmax) (in general, the time from dosing to the highest level) in series [19] stood at 49.8 min. In addition, the AUC(0-inf) (as a rule, the area under the concentration-time curve extrapolated to infinity) in series [21] is 1430 ng·h/mL. In series [22], the CL/F (in general, clearance divided by bioavailability, as obtained after extravascular dosing) was 0.0407 mL/min. The Activity entry in series [23] is “Toxic”; in series [24], “Toxic”; in [25], “Non-Toxic”. In addition, the solubility entry in series [11] is recorded as “Insoluble”.
